According to ChEMBL document CHEMBL1649352, “Catechin derivatives from Parapiptadenia rigida with in vitro wound-healing properties” (J Nat Prod, 2010):
pIC50: −log10 of the molar value. Calls of active or inactive are those of the source. The calls are words filed in the database; no cut-off is given here.

How the values were obtained:
NIH3T3 [1] = test: Antimigratory activity against Swiss albino mouse 3T3 cells assessed as increase of cell numbers at 1 to 20 uM after 12 hrs by scratch-wound assay; type: functional, cell-based
In short: (§1)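 Swiss 3T3 albino mouse fibroblasts, cultured in DMEM with 10% FCS and penicillin/streptomycin at 37 °C, 5% CO2. A scratch wound was made in the confluent monolayer. Compounds were tested at 1, 10 and 20 µM. PDGF 2 ng/mL served as positive control and a DMSO-only well as reference. The % increase in cells migrating and proliferating into the wounded area was read after 12 h. At least triplicate runs, mean ± SEM.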

Jurkat [2] = test: Inhibition of TNFalpha-induced NF-kappaB activation in human Jurkat cells at 10 to 55 uM after 24 hrs by electrophoretic mobility shift assay; type: cell-based
In short: (§2)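 Jurkat T cells (3 × 10⁵ cells/mL) in RPMI 1640 with 10% FCS were preincubated 24 h with compound at 10, 20, 30 or 55 µM. They were then stimulated 1 h with rh-TNF-α 2.5 ng/mL. Nuclear extracts were probed with a [γ-³³P]-labelled NF-κB consensus oligonucleotide. Specificity was checked with a 100-fold molar excess of unlabelled oligo. Bands were quantified densitometrically by phosphorimager.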

NIH3T3 [3] = test: Antimigratory activity against Swiss albino mouse 3T3 cells assessed as increase of cell numbers at 10 uM after 12 hrs by scratch-wound assay; type: functional, cell-based; in short: as §1
[4] = molecular target: Mitogen-activated protein kinase 14 (Homo sapiens, UniProt Q16539); test: Inhibition of p38alpha after 1 hr by ELISA
Sequence of Mitogen-activated protein kinase 14 (Q16539 whole entry): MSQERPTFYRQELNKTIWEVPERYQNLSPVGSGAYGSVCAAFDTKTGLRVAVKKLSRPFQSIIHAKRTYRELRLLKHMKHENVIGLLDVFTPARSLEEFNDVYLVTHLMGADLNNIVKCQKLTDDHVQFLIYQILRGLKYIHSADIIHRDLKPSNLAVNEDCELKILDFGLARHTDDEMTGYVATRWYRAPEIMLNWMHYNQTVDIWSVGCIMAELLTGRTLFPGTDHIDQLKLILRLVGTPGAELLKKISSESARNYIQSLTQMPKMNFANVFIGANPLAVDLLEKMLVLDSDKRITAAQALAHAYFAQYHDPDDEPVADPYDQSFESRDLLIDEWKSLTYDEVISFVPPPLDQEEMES

NIH3T3 [5] = test: Antimigratory activity against Swiss albino mouse 3T3 cells assessed as increase of cell numbers at 1 uM after 12 hrs by scratch-wound assay; type: functional, cell-based; in short: as §1
Jurkat [6] = test: Inhibition of TNF-alpha-induced NFkappaB activation in human Jurkat cells at 10 to 20 uM after 24 hrs by electrophoretic mobility shift assay; type: cell-based; in short: as §2
Jurkat [7] = test: Cytotoxicity against human Jurkat cells at 55 uM after 22 hrs by MTT assay; type: cell-based
Jurkat [8] = test: Inhibition of TNF-alpha-induced NFkappaB activation in human Jurkat cells at 30 to 55 uM after 24 hrs by electrophoretic mobility shift assay; type: cell-based; in short: as §2
NIH3T3 [9] = test: Antimigratory activity against Swiss albino mouse 3T3 cells assessed as increase of cell numbers at 2 ng/ml after 12 hrs by scratch-wound assay; type: functional
In short: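 Swiss 3T3 albino mouse fibroblasts were grown in DMEM with 10% fetal calf serum and penicillin/streptomycin at 37 °C and 5% CO2, and a scratch wound was made in the monolayer. PDGF (2 ng/mL) was incubated for 12 h. Read-out was the % of cells that migrated into and proliferated in the wounded area, relative to a cells-plus-DMSO control. At least triplicate; mean ± SEM.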

Row | SMILES | Activity (NIH3T3 [1]) | Activity (Jurkat [2]) | pIC50 [4] | further results
1 | COc1c(O)cc([C@H]2Oc3cc(O)cc(O)c3C[C@@H]2O)cc1O | Active | Active |  | 
2 | O=C(O[C@@H]1Cc2c(O)cc(O)cc2O[C@@H]1c1ccc(O)c(O)c1)c1cc(O)c(O)c(O)c1 [EPICATECHIN GALLATE] |  |  | 5.83 | Activity (NIH3T3 [3]): inactive; Activity (NIH3T3 [5]): Active
3 | COc1c(O)cc([C@H]2Oc3cc(O)cc(O)c3C[C@H]2OC(=O)c2cc(O)c(O)c(O)c2)cc1O | Active | Active |  | 
4 | COc1ccc([C@H]2Oc3cc(O)cc(O)c3C[C@H]2OC(=O)c2cc(O)c(O)c(O)c2)cc1O |  |  |  | Activity (NIH3T3 [3]): inactive; Activity (NIH3T3 [5]): Active
5 | COc1c(O)cc([C@H]2Oc3cc(O)cc(O)c3C[C@H]2O)cc1O |  | Active | 4.41 | 
6 | COc1cc([C@H]2CC(=O)Oc3cc(O)c4c(c32)O[C@H](c2cc(O)c(OC)c(O)c2)[C@@H](O)C4)ccc1O | Active |  | 4.29 | Activity (Jurkat [6]): Active; Activity (Jurkat [7]): 11%; Activity (Jurkat [8]): inactive
7 | COc1cc(/C=C/C(=O)O[C@@H]2Cc3c(O)cc(O)cc3O[C@@H]2c2cc(O)c(O)c(O)c2)ccc1O |  | Active |  | 
8 | O=C(O[C@@H]1Cc2c(O)cc(O)cc2O[C@@H]1c1cc(O)c(O)c(O)c1)c1cc(O)c(O)c(O)c1 [EPIGALOCATECHIN GALLATE] | Active | Active | 5.66 | Activity (NIH3T3 [9]): 59.5%
